Results: ChEMBL document CHEMBL5335820, “Novel quinolinepiperazinyl-aryltetrazoles targeting the blood stage of Plasmodium falciparum” (RSC Med Chem, 2024)
Active and inactive are the calls of the source. The calls are words filed in the database; no cut-off is given here.

Tests used:
[1] = Toxicity in mouse assessed as effect on water intake at 100 mg/kg, po measured after 45 mins; type: organism-based; details: in vivo, 0.75 h
Outline: (§1)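 Acute oral toxicity per OECD 423. Mice were fasted 4 h, given a single 100 mg/kg oral dose, and observed for 45 min for signs of acute toxicity, compared with untreated controls.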

[2] = Toxicity in mouse assessed as lacrimation at 100 mg/kg, po measured after 45 mins; type: organism-based; details: in vivo, 0.75 h; outline: as §1
[3] = Resistance index, ratio of IC50 of chloroquine resistant Plasmodium falciparum INDO to chloroquine sensitive Plasmodium falciparum 3D7; type: functional
Outline: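 Resistance index = IC50 against PfINDO / IC50 against Pf3D7. Both IC50s came from 72 h SYBR Green I assays.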

[4] = system: Plasmodium falciparum; test: Antiplasmodial activity against chloroquine resistant Plasmodium falciparum INDO infected in human erythrocytes assessed as inhibition of parasite growth at 100 uM incubated for 72 hrs by SYBR green I staining based fluorescence plate reader analysis relative to control; type: functional; details: Erythrocyte
Outline: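 Single-concentration screen at 100 μM against PfINDO, triplicate wells, 72 h. Final DMSO was 0.4%. Growth was read by SYBR Green I lysis (excitation 485, emission 530 nm) and expressed relative to untreated culture, taken as 100% growth.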

[5] = system: Plasmodium falciparum; test: Additive antiplasmodial activity against multidrug-resistant Plasmodium falciparum Cam3.1R539T infected in human erythrocytes at 8 times IC50 concentration incubated for 72 hrs in presence of artemisinin by SYBR green I staining based fluorescence assay; type: functional, organism-based; details: Erythrocyte
Outline: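 P. falciparum Cam3.1R539T in O+ human erythrocytes, 1% parasitemia, 2% haematocrit. 8× IC50 stocks of test compound and standard drug were mixed at molar ratios 4:1, 3:2, 2:3 and 1:4, then serially diluted two-fold. Plates were incubated 72 h at 37 °C and read by SYBR Green I lysis. Controls were 0.4% DMSO (100% growth) and 4 μM chloroquine (0% growth). ΣFIC = FICA + FICB; <1 synergistic, 1.0–2.0 additive, >2.0 antagonistic.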

[6] = Toxicity in mouse assessed as effect on urination at 100 mg/kg, po measured after 45 mins; type: organism-based; details: in vivo, 0.75 h; outline: as §1
[7] = Toxicity in mouse assessed as change in temperature at 100 mg/kg, po measured after 45 mins; type: organism-based; details: in vivo, 0.75 h; outline: as §1
[8] = Toxicity in mouse assessed as coma at 100 mg/kg, po measured after 45 mins; type: organism-based; details: in vivo, 0.75 h; outline: as §1
[9] = system: Plasmodium falciparum; test: Binding affinity to Plasmodium falciparum GAP50 assessed as association constant by SPR analysis
Outline: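 SPR: GAP50 at 50 μg/ml in 10 mM acetate pH 4.5 was immobilised on a CM5 chip by EDC/NHS coupling. Analytes were run in 5% DMSO/PBS at 30 μl/min, with 60 s association and 120 s dissociation. The chip was regenerated with 10 mM glycine pH 3.0 for 30 s. Fits used a 1:1 Langmuir model.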

[10] = Toxicity in mouse assessed as effect on rate of respiration at 100 mg/kg, po measured after 45 mins; type: organism-based; details: in vivo, 0.75 h; outline: as §1
[11] = system: Plasmodium falciparum; test: Antiplasmodial activity against chloroquine resistant ring-stage Plasmodium falciparum INDO infected in human erythrocytes assessed as inhibition of parasite growth incubated for 12 hrs; type: functional, organism-based; details: Erythrocyte
Outline: (§2)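 PfINDO cultures were staged at 0–6 h (rings), 18–22 h (trophozoites), 30–34 h (early schizonts) and 40–44 h (late schizonts) post-invasion. Each was exposed to varying concentrations for 12 h, washed free of compound by centrifugation, and grown 48 h in drug-free medium. IC50 came from growth curves, with untreated culture as 100% and chloroquine-treated culture as 0% growth.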

[12] = system: Plasmodium falciparum; test: (§3) Antiplasmodial activity against artemisinin-resistant early ring stage Plasmodium falciparum Cam3.1R539T infected in human erythrocytes assessed as reduction in parasite growth at 10 times IC50 concentration preincubated for 6 hrs followed by media replacement without compound for 66 hrs and measured after 72 hrs by Giemsa-staining based analysis; type: functional, organism-based; details: Erythrocyte
Outline: (§4)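 Ring-stage survival assay. PfCam3.1R539T or PfINDO rings (0–3 h post-invasion), 1% parasitemia, 2% haematocrit, were exposed to 10× IC50 for 6 h. Compound was removed by three PBS washes, then cultures were grown 66 h in fresh medium. At 72 h, stage progression was assessed on Giemsa smears and revival by SYBR Green I lysis. Triplicate biological samples.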

[13] = Cytotoxicity against human HEK293 cells assessed as reduction in cell viability incubated for 24 hrs by MTT assay; type: toxicity, cell-based
[14] = system: Plasmodium falciparum; test: Antiplasmodial activity against chloroquine sensitive Plasmodium falciparum 3D7 infected in human erythrocytes assessed as inhibition of parasite growth incubated for 72 hrs by SYBR green I staining based fluorescence plate reader analysis; type: functional, organism-based; details: 3D7, Erythrocyte
Outline: (§5)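 Pf3D7 or PfINDO was cultured in O+ human erythrocytes at 37 °C under 5% O2/5% CO2/90% N2 and ring-synchronised with 5% sorbitol. Cultures were exposed to 0–100 μM in triplicate for 72 h, with final DMSO 0.4%. After SYBR Green I lysis buffer (1 h, dark, 37 °C), fluorescence was read at 485/530 nm. Chloroquine-well counts were subtracted as background, and IC50 was obtained by non-linear regression.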

[15] = Binding affinity to Plasmodium falciparum GAP50 assessed as dissociation constant by SPR analysis
Outline: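 GAP50 at 50 μg ml−1 in 10 mM acetate pH 4.5 was amine-coupled (EDC/NHS) onto a CM5 chip. Analytes at several concentrations in 5% DMSO/1× PBS; association 60 s, dissociation 120 s, flow 30 μl min−1. Regeneration with 10 mM glycine pH 3.0 for 30 s. Sensorgrams fitted to a 1:1 Langmuir model giving ka, kd and KD.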

[16] = Selectivity index, ratio of CC50 for human HEK293 cells to IC50 of chloroquine resistant Plasmodium falciparum INDO infected in human erythrocytes; type: toxicity, cell-based; details: read-out: Ratio CC50/IC50
Outline: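 Selectivity index = CC50 / PfINDO IC50. CC50 came from MTT assays: 10^4 HEK293 or HUH7 cells per well, seeded overnight and exposed to 0–100 μM for 24 h, then MTT for 4 h at 37 °C with formazan dissolved in DMSO and read at A570. Controls were 0.8% DMSO (full growth) and 10% DMSO (zero growth).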

[17] = system: Plasmodium falciparum; test: Antiplasmodial activity against chloroquine resistant Plasmodium falciparum INDO infected in human erythrocytes assessed as inhibition of parasite growth incubated for 72 hrs by SYBR green I staining based fluorescence plate reader analysis; type: functional, organism-based; details: Erythrocyte; outline: as §5
[18] = system: Plasmodium falciparum; test: Antimalarial activity against chloroquine resistant early schizont Plasmodium falciparum INDO infected in human erythrocytes assessed as inhibition of parasite growth incubated for 12 hrs; type: functional, organism-based; details: Erythrocyte; outline: as §2
[19] = Toxicity in mouse assessed as change in body weight at 100 mg/kg, po measured after 45 mins; type: organism-based; details: in vivo, 0.75 h; outline: as §1
[20] = system: Plasmodium falciparum; test: as §3, with “chloroquine resistant” for “artemisinin-resistant”, “INDO” for “Cam3.1R539T”; type: functional, organism-based; details: Erythrocyte; outline: as §4
[21] = Toxicity in mouse assessed as diarrhea at 100 mg/kg, po measured after 45 mins; type: organism-based; details: in vivo, 0.75 h; outline: as §1
[22] = Toxicity in mouse assessed as sedation at 100 mg/kg, po measured after 45 mins; type: organism-based; details: in vivo, 0.75 h; outline: as §1
[23] = Toxicity in mouse assessed as appetite loss at 100 mg/kg, po measured after 45 mins; type: organism-based; details: in vivo, 0.75 h; outline: as §1
[24] = system: Plasmodium falciparum; test: Antimalarial activity against chloroquine resistant trophozoites-stage Plasmodium falciparum INDO infected in human erythrocytes assessed as inhibition of parasite growth incubated for 12 hrs; type: functional, organism-based; details: Erythrocyte; outline: as §2

Row | Compound | Activity [1] | Activity [2] | Ratio IC50 [3] | inhibition at 100 µM [4] [%] | Activity [5] | Activity [6] | Activity [7] | Activity [8] | Ka [9] [M⁻¹ s⁻¹] | Activity [10] | IC50 [11] [µM] | Activity [12] | CC50 at 24 h [13] [µM] | IC50 [14] [µM] | Kd [15] [s⁻¹] | selectivity ratio [16] | IC50 [17] [µM] | IC50 [18] [µM] | Activity [19] | Activity [20] | also measured
1 | O=C(Cn1nnc(-c2cccc([N+](=O)[O-])c2)n1)N1CCN(c2ccnc3cc(Cl)ccc23)CC1 | Non-Toxic | Non-Toxic | 0.8 | > 50 | Active | Non-Toxic | Non-Toxic | Non-Toxic | 1920 | Non-Toxic | 7.51 | Active | > 400 | 2.23 | 0.006 | 223 | 1.79 | 2.15 | Non-Toxic | inactive | Activity [21]: Non-Toxic; Activity [22]: Non-Toxic; Activity [23]: Non-Toxic; IC50 [24]: 2.72 µM
2 | Clc1ccc2c(N3CCN(CCCn4nnc(-c5ccc(Br)cc5)n4)CC3)ccnc2c1 | Non-Toxic | Non-Toxic | 1.21 | > 50 | Active | Non-Toxic | Non-Toxic | Non-Toxic | 2610 | Non-Toxic | 2.27 | inactive | 400 | 1.85 | 0.191 | 178 | 2.25 | 2.81 | Non-Toxic | inactive | Activity [21]: Non-Toxic; Activity [22]: Non-Toxic; Activity [23]: Non-Toxic; IC50 [24]: 2.16 µM
